Most compounds without a hit are left out; they make up all but 0.79% or so of the library.
hIAP block: blocks human intestinal alkaline phosphatase. P09923. purified IAP, CDP-Star luminescence, 30 min. inhibition, % at 10 µM. actives 0.12% (n = 330,000);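 active means inhibition reaching a set limit with compound at 10 µM in the primary screen, cut at about 35% in these data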;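 further: plate controls were DMSO wells with enzyme for no effect and no-enzyme buffer wells for full effect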
Target sequence (P09923 whole entry, looked up): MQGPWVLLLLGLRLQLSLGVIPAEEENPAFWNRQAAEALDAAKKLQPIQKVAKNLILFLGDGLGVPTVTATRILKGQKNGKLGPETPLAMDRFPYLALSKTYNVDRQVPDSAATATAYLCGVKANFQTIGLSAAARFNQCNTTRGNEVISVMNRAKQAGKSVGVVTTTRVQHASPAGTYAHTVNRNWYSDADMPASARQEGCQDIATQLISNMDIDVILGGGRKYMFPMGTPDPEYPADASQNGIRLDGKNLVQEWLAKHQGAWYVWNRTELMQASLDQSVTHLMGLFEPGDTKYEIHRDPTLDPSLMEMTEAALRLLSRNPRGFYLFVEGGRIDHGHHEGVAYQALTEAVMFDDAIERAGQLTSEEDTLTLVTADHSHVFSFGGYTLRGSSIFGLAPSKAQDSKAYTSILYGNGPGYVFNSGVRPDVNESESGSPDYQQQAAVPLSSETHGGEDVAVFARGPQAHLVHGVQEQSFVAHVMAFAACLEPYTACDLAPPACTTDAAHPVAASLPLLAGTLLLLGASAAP
bIAP activator: intestinal alkaline phosphatase (bovine) activation; purified bovine IAP, CDP-star luminescence, 30 min; active compounds read high; fold of DMSO-control signal, blank-subtracted; activation factor at 20 µM; actives 0.17% (n = 200,000);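 active means activation factor of 2 or more at 20 µM, a signal rise over negative controls twice the positive control's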
mIAP act: increases mouse intestinal alkaline phosphatase activity | AID 2805 | muIAP, CDP-Star luminescence, 30 min; active compounds read high; 1 = vehicle-only enzyme signal, 0 = enzyme-free wells | actives 0.24% (n = 330,000) | activation factor at 10 µM;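 active means activation factor of at least 2 at 20 µM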
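also added = chemiluminescent substrate CDP-Star | test system = mouse IAP enzyme | signal = chemiluminescence readout | compound = DMSO-dissolved test compounds | incubation = 30 min at room temperature | benchmarks = DMSO wells, no-enzyme wells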
mIAP inh: blocks mouse intestinal alkaline phosphatase; AID 2806; purified mouse IAP, CDP-Star luminescence, 30 min; actives 0.2% (n = 330,000); inhibition, % at 10 µM;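 active means inhibition of at least 40% at 10 µM in the primary screen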;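 further: plate controls were DMSO with enzyme for no effect and no enzyme wells for full effect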
bIAP inh: blocks bovine intestinal alkaline phosphatase activity | purified bovine IAP, CDP-star luminescence, 30 min | inhibition, % at 20 µM | 190,000 tested, under 10 active;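 active means over 50% inhibition of intestinal alkaline phosphatase at 20 µM in the single-dose screen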
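test system = bovine IAP enzyme | medium = DEA buffer 100 mM, pH 9.8, with MgCl2 1.0 mM, ZnCl2 0.02 mM | detection = luminescence | dosing = single compound dose of 20 µM, 2% DMSO final | incubation = 30 min reaction at room temperature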
hIAP activ: increases human intestinal alkaline phosphatase activity. purified human IAP, CDP-Star luminescence, 30 min; active compounds read high; 1 = vehicle-only enzyme, 0 = enzyme-free background. activation factor at 10 µM. actives 0.16% (n = 330,000). AID 2524;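 active means activation factor of the enzyme at least 2-fold when tested at 20 µM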
mIAP inh confirm: mouse IAP inhibition confirmation; inhibition, % at 10 µM; purified mouse IAP, CDP-Star luminescence, 30 min; AID 434971; shares compounds with mIAP inh; actives 4.7% (n = 11,000);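 active means inhibition of at least 40% at 10 µM in either of the two replicates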;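 further: plate controls were DMSO wells with enzyme for no effect and buffer wells lacking enzyme for full effect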
* marks the source's active call; other numbers are inactive results; i = inactive; . = no result given.

SMILES	hIAP block	bIAP activator	mIAP act	mIAP inh	bIAP inh	hIAP activ	mIAP inh confirm
COc1ccc(CN(C)C(=O)c2ccccc2Sc2ccccc2C#N)c(OC)c1	24	.	0.99	1	.	0.76	.
Cc1cc(O)c(Sc2ncn[nH]2)cc1NS(=O)(=O)c1ccc(Cl)cc1	-10	.	0.53	47*	.	1.1	44*
O=C1CC(C(=O)O)(c2ccccc2)c2cccc(F)c21 (configuration not stated)	1	.	1.1	-6	.	0.99	.
CCCC1=NN2C(=N)/C(=C\c3cc(C)n(Cc4ccccc4)c3C)C(=O)N=C2S1	1	.	1	0	.	0.99	.
N#CC(C#N)=C(N)/C(C#N)=C/c1cc(O)c(O)c(O)c1	3	.	0.29	70*	.	0.97	66*
FC(F)(F)c1ccc(Nc2nnnc3ccccc23)cc1	-2	0.8	1	-2	17	1	.
O=C(Nc1ccccc1)Nc1ccc2c(c1)CCC2	8	.	2.2*	-118	.	0.92	-95
Cc1onc(-c2ccccc2)c1CNC(=O)Nc1cccc(Cl)c1	-26	.	4*	-302	.	1.3	-133
O=C(NNC(=S)NCc1ccco1)c1ccc(Cl)s1	-36	1	0.86	14	2	1.4	.
C/C(CC(=O)Nc1ccc2ccccc2c1)=N\NC(=O)c1ccc(O)c(O)c1	-6	.	0.54	46*	.	1.1	67*
O=C(O)CCCN1C(=O)/C(=C/C=C/c2ccco2)SC1=S	-2	.	0.32	68*	.	1	69*
Cc1ccccc1NC(=O)Cc1nc(COC(=O)Cc2c(F)cccc2Cl)cs1	18	.	1	-4	.	0.81	.
Cc1ccc(S(=O)(=O)N(C)C)cc1NC(=O)Nc1ccccc1F	-43	.	1.6	-58	.	1.4	.
Oc1cc(O)c2c(c1)O[C@H](c1ccc(O)c(O)c1)[C@H](O)C2	19	.	0.18	82*	.	0.81	62*
Cc1cccc(NC(=O)NCCCCc2ccccc2)c1	-8	.	2.3*	-132	.	1.1	-138
CCCOc1ccc(-c2c(C(=O)N/N=C/c3cccs3)nnn2-c2nonc2N)cc1	-21	.	0.85	15	.	1.2	.
N#C/C(=C\c1ccc(O)c(O)c1)C(=O)Nc1cccc2ncccc12	32	.	0.34	66*	.	0.68	76*
O=C(CSc1nc2ccccc2c(=O)[nH]1)c1ccc(O)c(O)c1	7	0.1	0.38	62*	.	0.93	72*
CCN1C(=O)/C(=C2\SC(=S)N(NC(=O)c3ccccc3O)C2=O)c2ccccc21	-75	.	0.49	51*	.	1.8	47*
CC(C)Sc1ccccc1C(=O)Nc1ccc2c(c1)n(C)c(=O)n2C	-21	.	1	-1	.	1.2	.
Cc1cc(C)n(CCCN2CCC(C(=O)Nc3cccc(-c4cccc(F)c4)c3)CC2)n1	0	.	3.5*	-250	.	1	-202
CCOC(=O)C1(CCc2ccccc2)CCN(Cc2cc(OC)c(OC)cc2OC)CC1	-6	.	0.98	2	.	1.1	.
Nc1c(C(=O)N/N=C/c2cccnc2)oc2nc(-c3ccco3)cc(-c3ccco3)c12	11	.	0.51	49*	.	0.89	41*
CN(C)c1ccc(N=Nc2cccc(F)c2)cc1	5	.	0.88	12	.	0.95	.
O=C(N/N=C/c1ccc[nH]1)c1ccc2c(c1)OCO2	-12	1	0.5	50*	2	1.1	64*
CCOc1ccccc1N(C)C(=O)Cn1ncc2c([nH]c3ccc(C)cc32)c1=O	-2	.	1	0	.	1	.
C=CCSC1=N/C(=C\c2sccc2C)C(=O)S1	11	0.9	0.81	19	14	0.89	.
CCN1CCN(C(c2cccs2)C(C)NC(=S)Nc2cc(C)ccc2C)CC1 (configuration not stated)	2	.	1.1	-10	.	0.98	.
Cc1nnc(NC(=O)c2ccc(S(=O)(=O)N3CCOCC3)cc2)s1	-3	.	1.1	-9	.	1	.

Screening results deposited in PubChem by Sanford-Burnham Center for Chemical Genomics.
